Calls of active or inactive are those of the source. No cut-off for these calls is given here.
Experiments:
RAW264.7 [1] = assay: Antiinflammatory activity in LPS-stimulated mouse RAW264.7 cells assessed as iNOS protein expression at 10 uM after 16 hrs by immunoblot analysis relative to control; conditions: RAW264.7, 16 h
RAW264.7 [2] = assay: Antiinflammatory activity in LPS-stimulated mouse RAW264.7 cells assessed as inhibition of COX2 protein expression at 10 uM after 16 hrs by immunoblot analysis relative to control; format: functional
Outline: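 RAW 264.7 macrophages (ATCC TIB-71) stimulated with E. coli LPS (0.01 μg/mL) for 16 h with or without compound. Cells washed in ice-cold PBS, lysed, and spun at 20,000g for 30 min at 4 °C. Equal protein loaded for SDS-PAGE and transferred to PVDF. Blots probed 180 min with anti-iNOS or anti-COX-2 (1:1000) and detected by ECL. Levels expressed relative to LPS-only cells. CAPE 10 µM used as reference.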

[3] = test system: Salmonella enterica subsp. enterica; assay: Antibacterial activity against Salmonella enteritidis ATCC 13076 up to 100 ug/disk after 24 hrs by agar well diffusion method; format: functional, organism-based; conditions: Salmonella enterica subsp. enterica serovar Enteritidis, in the assay text read “paper disk diffusion method” for “agar well diffusion method”
Outline: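 S. enteritidis ATCC13076 grown in LB broth 24 h at 37 °C. Broth culture (0.3 mL) mixed into 0.7% LB soft agar and layered over 1.5% LB hard agar. Compound applied to 8 mm paper disks at 2 μg/μL, tested up to 100 μg/disk. Ampicillin (5 μg/μL) and solvent served as controls. Plates incubated 24 h at 37 °C.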

Human betaherpesvirus 5 = assay: Inhibition of HCMV UL76 encoded endonuclease expressed in Escherichia coli BL21 (DE3)-RIL assessed as inhibition of supercoiled double stranded phi X 174 bacteriophage DNA cleavage after 1 hr by agarose gel electrophoresis
Outline: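 Calmodulin-tagged HCMV UL76 endonuclease purified from E. coli BL21-codon DE3-RIL carrying pCBP-UL76. Serially diluted compound incubated with 1 µg CsCl-purified supercoiled dsDNA φX174, reaction buffer and enzyme at 37 °C for 1 h. Products resolved on 1% agarose gel. IC50 is the concentration giving 50% inhibition of substrate cleavage.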

RAW264.7 [4] = assay: Antiinflammatory activity in LPS-stimulated mouse RAW264.7 cells assessed as COX2 protein expression at 10 uM after 16 hrs by immunoblot analysis relative to control; conditions: RAW264.7, 16 h

Compound | inhibition (Human betaherpesvirus 5) | iNOS protein level (% of LPS control) at 10 µM (RAW264.7 [1]) | inhibition (RAW264.7 [2]) | inhibition [3] | Activity (RAW264.7 [2]) | COX-2 protein level (% of LPS control) at 10 µM (RAW264.7 [4])
C=C1C(=O)O[C@@H]2[C@@H]1C[C@H](OC(C)=O)[C@@](O)(COC(C)=O)CC/C=C(\C)CC/C=C(\C)[C@H]2O (relative stereo) [DURUMOLIDE G] | inactive | 7.3% | inactive | inactive | – | –
C=C1C(=O)O[C@@H]2[C@@H]1C[C@H](OC(C)=O)[C@@](O)(COC(C)=O)CC/C=C(\C)CC/C=C(\C)[C@H]2OC(C)=O (relative stereo) [DURUMOLIDE H] | inactive | 22.6% | – | inactive | inactive | –
C=C1C(=O)O[C@@H]2[C@@H]1C[C@H]1O[C@]1(COC(C)=O)CC/C=C(\C)[C@@H](O)C/C=C(\C)[C@H]2OC(C)=O (relative stereo) [DURUMOLIDE I] | inactive | 6.2% | inactive | inactive | – | –
O=C(/C=C/c1ccc(O)c(O)c1)OCCc1ccccc1 [CAFFEIC ACID PHENETHYL ESTER] | – | 1.5% | – | – | – | 70.2%
C=C1C(=O)O[C@H]2C/C(C)=C/CC/C(C)=C/CC[C@](O)(COC(C)=O)[C@@H](O)C[C@H]12 [DURUMOLIDE F] | inactive | 0.8% | – | inactive | – | 47.8%

Continued, in another order:

inhibition (Human betaherpesvirus 5) | Compound | iNOS protein level (% of LPS control) at 10 µM (RAW264.7 [1]) | inhibition (RAW264.7 [2]) | inhibition [3] | Activity (RAW264.7 [2]) | COX-2 protein level (% of LPS control) at 10 µM (RAW264.7 [4])
inactive | C=C1C(=O)O[C@H]2C(=O)/C(C)=C/CC/C(C)=C/CC[C@@]3(CO)O[C@@H]3C[C@H]12 (relative stereo) [DURUMOLIDE K] | 5.7% | – | inactive | – | 71.6%
inactive | C=C1C(=O)O[C@H]2C(=O)/C(C)=C/CC/C(C)=C/CC[C@@]3(C=O)O[C@@H]3C[C@H]12 (relative stereo) [DURUMOLIDE L] | 1.2% | inactive | inactive | – | –
inactive | C=C1C(=O)O[C@@H]2[C@@H]1C[C@H]1O[C@]1(C)CC/C=C(\C)CC/C=C(\C)[C@H]2O [DURUMOLIDE J] | 0.1% | inactive | inactive | – | –
inactive | C=C1C(=O)O[C@H]2C/C(C)=C/CC/C(C)=C/CC[C@@]3(CO)O[C@@H]3C[C@H]12 [SINULAROLIDE D] | 2.2% | inactive | inactive | – | –

Source: ChEMBL document CHEMBL1158431, “Anti-inflammatory cembranolides from the soft coral Lobophytum durum” (2009)
